CHT inh – inhibits the human high affinity choline transporter | Q9GZV3 | CHT-expressing cells, membrane potential dye, choline response; stronger effect = lower value | B-score at 10 µM | 0.86% of 310,000 active | AID 488975;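 active = B-score over 3 SD under the library average, and starting fluorescence ratio not unusually high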;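 note: choline stimulus applied at its EC90 after an EC20 pre-addition; B-score computed on integrated fluorescence ratio after choline addition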
Target sequence (Q9GZV3 whole entry, looked up): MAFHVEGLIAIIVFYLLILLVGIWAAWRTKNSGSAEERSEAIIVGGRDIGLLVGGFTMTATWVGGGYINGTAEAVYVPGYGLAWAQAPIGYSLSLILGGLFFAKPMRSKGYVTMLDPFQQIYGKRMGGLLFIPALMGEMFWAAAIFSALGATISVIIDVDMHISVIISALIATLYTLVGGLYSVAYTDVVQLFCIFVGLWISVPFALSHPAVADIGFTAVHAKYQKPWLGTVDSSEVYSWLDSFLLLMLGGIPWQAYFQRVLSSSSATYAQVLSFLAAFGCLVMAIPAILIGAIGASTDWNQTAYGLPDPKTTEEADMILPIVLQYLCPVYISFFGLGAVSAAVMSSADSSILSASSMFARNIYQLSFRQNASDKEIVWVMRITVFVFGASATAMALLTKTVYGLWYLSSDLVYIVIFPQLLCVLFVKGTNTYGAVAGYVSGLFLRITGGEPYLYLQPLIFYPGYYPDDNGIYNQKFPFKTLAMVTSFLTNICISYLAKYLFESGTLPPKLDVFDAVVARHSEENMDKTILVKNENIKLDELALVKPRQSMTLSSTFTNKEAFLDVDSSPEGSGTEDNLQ
CHT PAM – human CHT allosteric activation; CHT-expressing cells, membrane potential dye, choline EC20; stronger effect = higher value; LV-AA mutant CHT in HEK293 cells; B-score at 10 µM; Q9GZV3; 0.49% of 310,000 active; AID 488977;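 active = initial fluorescence not abnormally high and integrated response B-score, plate-corrected, over 3 SD above library mean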
procasp3 activ – activators of human procaspase-3; P42574; recombinant procaspase-3 D3A, Ac-DEVD-pNA absorbance 405 nm; activation, % at 8.5 µM; 0.11% of 330,000 active;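 active = activation above the mean of all tested compounds plus 3 SD, cut at about 21% in these data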;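 note: 0% = DMSO alone and 100% = DMSO wells spiked with extra 5 µM PC-3 D3A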
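System: Procaspase-3 D3A mutant. Medium: Zinc-free 300 mM NaCl, 50 mM HEPES, 0.01% Triton X-100. Schedule: 1 h preincubation plus 2 h reaction at 25 °C. Measured by: 405 nm absorbance of p-nitroaniline, reads at 0 and 120 min. Read-out: percent activation relative to control range.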
proCasp7 act – counter-screen for procaspase-3 activators: activators of human procaspase-7; P55210; recombinant procaspase-7, Ac-DEVD-pNA absorbance 405 nm; D23A/D198A/D206A triple mutant, cannot self-cleave; scale: DMSO 0, 5 µM enzyme 100; activation, % at 8.5 µM; 0.093% of 330,000 active; AID 463210;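 active = percent activation above the screen-wide mean plus 3 SD, cut at about 25% in these data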
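buffer or medium = Zinc-free HEPES/NaCl buffer, pH 7.4 | material = Procaspase-7 triple mutant (PC-7 D3A) | input = 2 µM procaspase-7 mutant as dispensed | signal = Epi-absorbance of released pNA at 405 nm, two timepoints | timing = 1 h preincubation, 2 h reaction | replicates = singlicate compound testing | evaluation = % activation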
The depositor's hits bear a star; i = inactive; · = not tested or not shown. In the library only some 1.3% were active in any assay of this set; here they are far more common.

SMILES | CHT inh | CHT PAM | procasp3 activ | proCasp7 act
Cc1cc2n(n1)C(c1ccccc1)Nc1ccccc1-2 (stereo not given) | i | i | -9 | -2
Cc1cc[n+](CC(=O)c2ccc(NC(=O)c3ccccc3)cc2)c2ccccc12 | i | i | 3 | 0
CCOc1ccc(C(=O)C[n+]2cccc3cc(C)ccc32)cc1 | i | i | 3 | -4
C=CC[n+]1c(/C=C/c2ccc(OC(C)=O)c(OC)c2)ccc2ccccc21 | i | 7.4* | 4 | 4
COc1cccc(NC(=O)CSc2nnc(-c3ccco3)c(-c3ccco3)n2)c1 | -7.4* | i | -7 | -15
Cc1cc(N2CCOCC2)nc2ccc(NC(=O)CCC(=O)N3CCN(c4ccc(F)cc4)CC3)cc12 | i | i | -1 | 2
CCCc1[nH]n(-c2ccc([N+](=O)[O-])cc2)c(=O)c1C=NCCN1CCNCC1 | i | 6.8* | 2 | 5
COc1cc(/C=C2/C(=N)N3C(SC)=NSC3=NC2=O)ccc1OC(=O)c1ccco1 | -6.5* | i | 5 | 1
Cc1cc(/C=N/NC(=O)c2ccccc2F)c(C)n1-c1ccccc1 | -6.3* | i | 4 | 3
O=C(Cc1cccs1)Nn1c(Cc2cccs2)nc2ccccc2c1=O | -6.7* | i | 3 | 12
c1ccc(COc2cccc(CN3CCc4ccccc4C3)c2)cc1 | i | i | -2 | 2
C/C(CC(=O)Nc1ccc2ccccc2c1)=N\NC(=O)c1ccc(O)c(O)c1 | i | i | -1 | -7
O=C(Nc1cccc(S(=O)(=O)Nc2ccc(Cl)cc2)c1)c1ccccn1 | · | · | 6 | 4
CCCCCCCCCCn1c2c(c(=N)c3c1CCC3)CCC2 | i | 16* | -2 | 12
COc1cc2nc(N3CCNCC3)nc(N)c2cc1OC | -8.3* | i | -2 | 7
CSc1nnc(NC(=O)c2nc(S(=O)(=O)Cc3ccccc3)ncc2Cl)s1 | -9.2* | i | 9 | -2
CCc1ccc(-c2cc(-c3n[nH]c(=S)n3CC)c3ccccc3n2)cc1 | -11* | i | -1 | -13
Cc1ccc(S(=O)(=O)Cn2nnnc2C(c2ccccc2)N2CCN(c3ccccc3)CC2)cc1 (stereo not given) | i | i | 4 | 2
O=C(CCn1c(=O)oc2ccc(Cl)cc21)NCCCN1CCOCC1 | i | i | 2 | 4
N#C/C(=C(/O)CCl)c1nc2c(s1)CCc1ccccc1-2 | -10* | i | -14 | -17
CCCC(=O)O[C@]1(C(=O)COC(C)=O)CC[C@H]2[C@@H]3C[C@H](F)C4=CC(=O)C=C[C@]4(C)[C@@]3(F)[C@@H](O)C[C@@]21C | -5* | i | 7 | 12
COc1ccccc1-c1nnc2n1N=C(c1ccc(O)c(O)c1)CS2 | i | i | -3 | 5
Cc1ccccc1NC(=O)c1cc2ccccn2n1 | i | i | 2 | 6
CSc1nc(N)nc2c1ncn2CC(=O)NCc1ccc2[nH]ccc2c1 | · | · | 3 | 8
Cc1c(C(=O)Nc2c(F)cc(F)cc2Br)sc2ncn(CC(=O)N3CCCC3)c(=O)c12 | i | i | 4 | -2
SMILES | CHT inh | CHT PAM | procasp3 activ | proCasp7 act
COc1ccccc1Nc1c2c(nc3ccccc13)CCC2 | i | i | -1 | 4
Cc1cc(C(=O)N/N=C/c2c(C)nn(-c3ccccc3)c2C)n[nH]1 | i | i | -7 | -9
C=CCNCc1ccc(C(=O)NCCCCCCC)cc1[N+](=O)[O-] | i | i | 5 | -6
CC(C)(C)c1ccc(/C=N/NC(=O)CN2CCS(=O)(=O)CC2)cc1 | i | i | -2 | 3
Cc1cccc2c3c([nH]c12)CCN(C)C3 | -5.8* | i | -4 | 6
Cc1nn(-c2ccccc2)c(C)c1/C=N/NC(=O)c1cc(C23CC4CC(CC(C4)C2)C3)[nH]n1 | -8.5* | i | 0 | 0
CSc1ccc(COC(=O)c2cc([N+](=O)[O-])ccc2N2CCOCC2)cc1 | i | 6.3* | -5 | -10
COc1ccc(CCNc2nc(C)nc3c2nnn3Cc2ccccc2)cc1OC | i | i | -5 | -4
COc1ccc(-c2csc(N(CCCN(C)C)C(=O)c3ccccc3Cl)n2)cc1 | -8.8* | i | 2 | 10
COc1cc([N+](=O)[O-])ccc1NC(=S)NNC(=O)c1ccc2c(c1)OCO2 | -5.7* | i | -21 | -17
CCOc1cc(/C=C/C(=O)OCC(=O)NCC2CCCO2)cc(Cl)c1OC (stereo not given) | · | · | 14 | 2
Cc1cc(C)n2nc(-c3ccc(F)cc3)nc2n1 | i | i | 0 | -3
O=C(NN1C(=O)/C(=C/c2ccc(O)cc2)SC1=S)c1cccc(O)c1 | -9.4* | i | -12 | -13
Cc1cc(Br)cc(Cl)c1OCC(=O)N1CCN(C(=O)c2ccco2)CC1 | · | · | 6 | -7
COc1ccc(C(=O)c2ccc(OC)c(N)c2)cc1N | i | 12* | 2 | 10
CC(C)c1ccc(OCc2ccc(C(=O)N3CCCC3)o2)cc1 | i | 7.1* | 5 | -1
Clc1cccc(-c2nnc(SC/C=C/c3ccccc3)n2Cc2ccco2)c1 | i | 7.3* | 0 | -11
O=C(NC(=S)NNC(=O)c1cccs1)c1ccccc1 | i | i | -3 | -5
Cc1cc(N2CCCC2)nc2ccc(NC(=S)NCCCN3CCC(C)CC3)cc12 | -7.9* | i | -3 | 7
COc1ccc(-n2c(C)c(C)c3c(NCCCN(C)C)ncnc32)cc1 | i | i | 8 | 4
Cc1ccc2nc3sc(C(=O)N4CCCc5ccccc54)c(N)c3cc2c1 | i | i | 5 | 3
COc1ccc(CC(=O)c2ccc(O)cc2O)cc1 | i | i | 2 | 3
COc1cccc(C2=CC(c3ccc(N(C)C)cc3)n3ncnc3N2)c1 (stereo not given) | -9.3* | i | -29 | -44
CC(C)(C)c1ccc(Cn2c(=N)n(CC(O)c3ccco3)c3ccccc32)cc1 (stereo not given) | -6.6* | i | 3 | 13
CN(C)c1ccc(/C=N/NC(=O)c2ccc(CN3CCOCC3)cc2)cc1Br | i | i | -10 | -7
CCN(CC(=O)NC(=O)Nc1ccccc1F)Cc1ccccc1 | i | i | 7 | -3
CC(=O)Nc1sc(C)c(C)c1C(=O)OCC(=O)Nc1cccc(C)c1 | · | · | 1 | 1
CCN1CCN(c2c(Cl)cccc2NC(=O)c2ccc([N+](=O)[O-])o2)CC1 | i | 7.1* | 3 | 2
O=C(c1ccccc1NS(=O)(=O)c1cccc([N+](=O)[O-])c1)N1CCOCC1 | i | i | 26* | 7

Screening results deposited in PubChem BioAssay by several laboratories.
